This passage reports Activity, solubility and Kd results from ChEMBL document CHEMBL1629590, “Variety of antiprion compounds discovered through an in silico screen based on cellular-form prion protein structure: Correlation between antiprion activity and binding affinity” (Antimicrob Agents Chemother, 2009).

Data set [1] has as its target Major prion protein (Mus musculus) (UniProt P04925). Description: Antiprion activity against mouse recombinant PrP expressed in Fukuoka-1 stain infected mouse GT1-7 cells assessed as remaining PrP-res level at 10 uM after 72 hrs by Western blotting relative to control. It is filed as cell-based. The essentials:
(§1)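 GT+FK cells (GT1-7 neuronal line persistently infected with Fukuoka-1 agent) in DMEM/10% FBS, 37°C, 5% CO2; 1.5 × 10⁵ cells/well, dosed 15 h after plating with compound from fresh 10 mM DMSO stock (vehicle 0.1%) for 72 h. Lysates in Triton X-100/deoxycholate buffer adjusted to 2 mg/ml protein; PrP^Sc by Western blot with M-20 antibody, densitometry versus solvent control; effective if <70% of control; ≥2 independent experiments.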
(A western blot detects proteins with antibodies after separation by electrophoresis.)

A short description of data set [2]: Solubility of the compound. It is filed as physicochemical.
The target in another data set is Major prion protein (Mus musculus, UniProt P04925). Briefly: Binding affinity to mouse recombinant PrP (121-231) after 10 mins by surface plasmon resonance assay. Summed up: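 Recombinant mouse PrP(121-231) immobilized on CM5 chip; compounds at various concentrations injected in HEPES-buffered saline (pH 7.4) with 0.1% P20 and 5% DMSO, 1 min at 30 μl/min, then buffer alone for 10 min. Blank-chip corrected; Kd fitted from concentration dependence of sensorgram response.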
Major prion protein, sequence (P04925 whole entry): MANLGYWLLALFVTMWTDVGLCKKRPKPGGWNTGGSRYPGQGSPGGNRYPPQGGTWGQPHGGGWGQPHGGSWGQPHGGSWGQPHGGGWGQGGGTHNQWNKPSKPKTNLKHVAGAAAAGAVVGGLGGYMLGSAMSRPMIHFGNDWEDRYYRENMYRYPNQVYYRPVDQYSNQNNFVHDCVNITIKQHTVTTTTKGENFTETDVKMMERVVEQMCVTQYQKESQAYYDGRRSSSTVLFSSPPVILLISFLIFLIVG

Data set [3] addresses Major prion protein (Mus musculus) (UniProt P04925). Briefly: Antiprion activity against mouse recombinant PrP expressed in Fukuoka-1 stain infected mouse GT1-7 cells at 10 uM after 72 hrs by Western blotting. Format: cell-based. Summed up: as §1

The term Kd denotes the free concentration of one partner at which half of the binding sites on the other are occupied at equilibrium, for simple one-to-one binding.

Molecules are shown by their SMILES. A value given as a limit tells only on which side of the number the result lay.

Major prion protein (Mus musculus), sequence (P04925 whole entry): as above

Consider `O=C(NCc1ccccn1)C1CC2c3ccccc3C1c1ccccc12` (stereo not drawn), for which the Activity in data set [1] was 54.7%. In data set [2], the solubility result was “Insoluble”.
Consider `O=C(CN1C(=O)COc2ccccc21)N1CCCc2ccccc21`, for which the Activity in data set [1] was 57.5%.
Regarding `O=C(Cc1c[nH]c2ccccc12)NC1CCc2ccccc2C1` (stereo not drawn), on Major prion protein (read-out: Kd), the Kd is 48.6 µM. For the same compound, the Activity in data set [1] worked out at 55.3%.
For the compound `Cc1cccc(NC(=O)N2CCCC2C(=O)NC2CCCC2)c1` (stereo not drawn), in data set [1], the Activity turned out to be 63.2%.
The same measure, in the same setting: in the case of `CCCc1nc2ccccc2n1CC(=O)N1CCCc2ccccc21` it was 67.2%.
As for `CC1CCCCN1CC(=O)Nc1sc2c(c1C#N)CCCCC2` (stereo not drawn), the Kd at Major prion protein (read-out: Kd) came to 21.9 µM. The Activity in data set [1] stood at 58.8%.
For the compound `C=CCNC(=O)NC(=O)CSc1nc2ccccc2n1CC(C)C`, the Kd result at Major prion protein is on record as “Not Active”.
As for `CCC(C)C(NC(=O)c1ccccc1)C(=O)N1CCc2ccccc21` (stereo not drawn), the Kd on Major prion protein (read-out: Kd) is 51.2 µM. Moreover, the Activity in data set [1] is 36.8%; in data set [3] it was under 70%.
On to `O=C(CSc1ncnc2sc3c(c12)CCC3)NCC1CCCO1` (stereo not drawn), for which, at Major prion protein, the Kd entry was “Not Active”.
As for `Cc1cc2cc3c(cc2nc1SCCN1CCCCC1)OCCO3`, the Kd on Major prion protein (read-out: Kd) worked out at 50.8 µM. The Activity in data set [1] is 47.4%; in data set [3] it was under 70%.
On to `Cc1cccc2cc(C#N)c(N3CCCN(C(=O)C4CCC4)CC3)nc12`, for which the Activity in data set [1] was 50.6%.
On the same count and under the same terms, in the case of `O=C1c2cccc3cccc(c23)N1CC(=O)N1CC2CCC1C2` (stereo not drawn) it was 65%; in that of `N#Cc1c(NC(=O)c2cc3c(s2)CCCC3)sc2c1CCCC2`, 66.9%; in that of `CC1CCCCC1NC(=O)COc1ncnc2sc3c(c12)CCC3` (stereo not drawn), 68.8%.
As for `O=C(CN1C(=O)NC2(CCCc3ccccc32)C1=O)N1CCCCC1` (stereo not drawn), the Activity in data set [1] is 67.1%.
Same read-out and setting: in the case of `O=C(COc1ncnc2ccccc12)NC1CCCc2ccccc21` (stereo not drawn) it was 53%.
`Cc1ccc(NC(=O)CN2C(=O)NC3(CCc4ccccc43)C2=O)cc1` (stereo not drawn): the Activity in data set [1] came to 150%.
On the same count and under the same terms, in the case of `O=C(Cc1coc2cc3c(cc12)CCC3)N1CCc2ccccc21` it was 63.7%; in that of `O=C(CSc1nc2ccccc2[nH]1)NC1CCCc2ccccc21` (stereo not drawn), 64.9%.
As to `Cc1cccc2cc3c(N)c(C(=O)NC4CCCC4)sc3nc12`, the Kd on Major prion protein (read-out: Kd) stood at 86.1 µM. The figures for the Activity in data set [1] and in data set [3] were 41.9% and under 70%, respectively.
As to `CC(=O)N(Cc1ccccc1)Cc1cc2cccc(C)c2n2nnnc12`, the Kd result at Major prion protein was “Not Active”.
Take `O=C(COC(=O)c1c2c(nc3ccccc13)CCC2)NC1CCCC1`: in data set [1], the Activity is 62.9%.
Still for that read-out and setting: in the case of `CN1/C(=C/C(=O)Nc2cccs2)c2ccccc2CC1(C)C` it was 57.4%; in that of `O=C(CCc1nc2ccccc2c(=O)[nH]1)NC1CCCc2ccccc21` (stereo not drawn), 65%.
In the case of `CCCCNc1nc2ccccc2n1CC(=O)N1CCc2ccccc21`, the Kd at Major prion protein (read-out: Kd) turned out to be 20 µM. Also, the Activity in data set [1] is 37.3%; in data set [3] it was under 70%.
Consider `CC1Cc2ccccc2N1C(=O)COc1ncnc2sccc12` (stereo not drawn), for which, in data set [1], the Activity is 67.4%.
On to `Cc1ccc2c(c1)c1c(n2CC(O)CN2CCCCC2)C(=O)CCC1` (stereo not drawn), for which the Activity in data set [1] came out at 51.3%.
